Series [1] deals with Plasmodium falciparum. Description: Antimalarial activity against Plasmodium falciparum 3D7 assessed as reduction in parasite growth measured after 72 hrs by Monash assay based fluorescence analysis. The class given is functional, organism-based. Particulars: 3D7, 72 h. In a few lines: (§1)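 Asynchronous P. falciparum cultures were grown continuously in complete RPMI with 25 mM HEPES, 0.5% Albumax II, 0.37 mM hypoxanthine and 2.0 g/l bicarbonate. They were exposed to serially diluted compound for 72 h. Controls were DMSO (0.01%) and a reference positive control. Fluorescence was read after 2 h in the dark at room temperature. IC50 is mean SEM from technical duplicate or triplicate, at least three biological replicates.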

The subject of series [2] is Plasmodium falciparum 3D7. Description: Binding affinity to Plasmodium falciparum 3D7 AMA1 (104 to 438 residues) expressed in Escherichia coli BL21(DE3) by surface plasmon resonance assay.
Series [3] relates to Plasmodium falciparum. In words: Antimalarial activity against artemisinin-resistant Plasmodium falciparum Cam3.II^C580Y expressing K13 mutant assessed as reduction in parasite growth measured after 72 hrs by Monash assay based fluorescence analysis. The class given is functional, organism-based. Put shortly: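 Asynchronous culture, 72 h compound exposure. Compounds prepared at […] (twice the top concentration) in complete RPMI (25 mM HEPES, 0.5% Albumax II, 0.37 mM hypoxanthine, sodium bicarbonate), then serially diluted. Fluorescence read after 2 h room-temperature dark incubation. Negative control 0.01% DMSO. IC50 as mean SEM, n ≥ 3 biological replicates, each in technical duplicate or triplicate.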

In series [4] the test system is Plasmodium falciparum. Description: Antimalarial activity against artemisinin-sensitive Plasmodium falciparum Cam3.II^rev expressing wild type K13 assessed as reduction in parasite growth measured after 72 hrs by Monash assay based fluorescence analysis. It is filed as functional, organism-based. In a few lines: as §1
Series [5] is described as follows: Selectivity index, ratio of IC50 for cytotoxicity against human HEK293 cells to antiplasmodial activity against Plasmodium falciparum 3D7. The class given is toxicity, cell-based. Particulars: read-out: Ratio IC50.
The nature of series [6]: Kinetic solubility of the compound at pH 2 measured after 30 mins by nephelometry. It is filed as physicochemical. As to conditions: buffer, read-out: Kinetic_solubility. In a few lines: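 Compound in DMSO was spiked into 0.01 M HCl (pH ~2.0) at a final DMSO of 1%. After 30 min, nephelometry gave a solubility range.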
A short description of series [7]: Metabolic stability in mouse liver microsomes assessed as half-life at 1 uM measured for 60 mins in presence of NADPH regenerating system by LC-MS analysis. The class given is ADME, Microsome. In a few lines:
(§2)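 Compound was incubated at 37 °C with liver microsomes at 0.4 mg/mL protein. The reaction was started with an NADPH-regenerating system and quenched at time points over 60 min with acetonitrile containing diazepam as internal standard. No-NADPH controls were quenched at 2, 30 and 60 min.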
(In general: Microsomes from liver hold many membrane-bound enzymes, among them those of drug oxidation.)

The nature of series [8]: Metabolic stability in human liver microsomes assessed as half-life at 1 uM measured for 60 mins in presence of NADPH regenerating system by LC-MS analysis. The class given is ADME, Microsome. Put shortly: as §2
Series [9] in a line: Metabolic stability in mouse liver microsomes assessed as intrinsic clearance at 1 uM measured per mg protein for 60 mins in presence of NADPH regenerating system by LC-MS analysis. Particulars: read-out: CLH. The class given is ADME, Microsome. Put shortly: as §2
The nature of series [10]: Metabolic stability in human liver microsomes assessed as intrinsic clearance at 1 uM measured per mg protein after 60 mins in presence of NADPH regenerating system by LC-MS analysis. The class given is ADME, Microsome. Particulars: read-out: CLH. In a few lines: as §2
Series [11] can be described thus: Kinetic solubility of the compound at pH 6.5 measured after 30 mins by nephelometry. Particulars: buffer, read-out: Kinetic_solubility.
The test system of the next series is HEK293. In words: Cytotoxicity against human HEK293 cells assessed as reduction in cell viability at 50 uM measured after 24 hrs by MTT assay. Particulars: hek293, 24 h. In general terms: Tetrazolium assays rely on reduction of a dye to a coloured formazan, in cell work by metabolically active cells.
The subject of series [12] is Plasmodium falciparum. Description: Antimalarial activity against synchronous ring stage of Plasmodium falciparum 3D7 assessed as parasite growth inhibition incubated for 72 hrs by Griffith assay based fluorescence analysis. It is filed as functional, organism-based. As to conditions: 3D7, 72 h. Put shortly:
(§3)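 22-point dose-response, 3 per log, final 40 µM top, 0.4% DMSO. 72 h at 37 °C under 90% N2/5% CO2/5% O2. DAPI stain, confocal imaging. IC50 from 4-parameter fit normalised to in-plate puromycin and DMSO controls.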

For series [13], the system named is Plasmodium falciparum. In words: Antimalarial activity against synchronous ring stage of Plasmodium falciparum Dd2 assessed as parasite growth inhibition incubated for 72 hrs by Griffith assay based fluorescence analysis. The class given is functional, organism-based. Particulars: Dd2, 72 h. Put shortly: as §3
Series [14] can be described thus: Selectivity index, ratio of IC50 for antimalarial activity against Plasmodium falciparum Dd2 to IC50 of antimalarial activity against Plasmodium falciparum 3D7. The class given is functional.
Series [15] concerns Plasmodium falciparum. In words: Antiplasmodial activity against PfATP4 inhibitor SJ557733-resistant Plasmodium falciparum Dd2 assessed as reduction in parasite growth incubated for 72 hrs by Griffith assay based fluorescence analysis. It is filed as functional, organism-based. As to conditions: Dd2, 72 h. In a few lines:
as §3

Series [16] deals with Plasmodium falciparum. Description: Selectivity index, ratio of IC50 for antimalarial activity against PfATP4 inhibitor SJ557733-resistant Plasmodium falciparum Dd2 to IC50 of antimalarial activity against Plasmodium falciparum Dd2. It is filed as functional.

pIC50: −log10 of the molar value. In brackets after ≈: the same amount, converted by molar mass. Activity calls are given as the source filed them. No cut-off for these calls is given here. Bounds are passed on as bounds.

As usually defined, the pIC50 is the IC50 on a negative log10 scale, so that one unit is a factor of ten. Consider `Nc1nc2ccccc2n1-c1ccc2cccnc2c1O`, for which the pIC50 in the series on Plasmodium falciparum [1] was less than 6.30. As for `Cc1ccc(-n2c(N)nc3ccccc32)cc1`, the pIC50 in the series with Plasmodium falciparum [1] is less than 6.30. Besides, in series [2], the outcome was inactive.

As for `Nc1nc2ccccc2n1-c1cccc(F)c1O`, in the series on Plasmodium falciparum [1], the pIC50 is less than 6.30. The same measure, in the same setting: the figure for `Nc1nc2ccccc2n1[C@H]1CCC[C@@H]1O` is less than 6.30; for `Nc1nc2ccccc2n1-c1cc(F)ccc1O` it is 7.05; for `Nc1nc2ccccc2n1-c1ccc(Cl)cc1O` it is 6.79. Regarding `Nc1nc2ccccc2n1-c1cccc(O)c1`, the negative-log IC50 (pIC50) in the series with Plasmodium falciparum [1] was less than 6.30. Besides, in series [2], the result was inactive. With `COc1cccc(O)c1-n1c(N)nc2ccccc21`, in the series with Plasmodium falciparum [1], the pIC50 is 6.74. Consider `Nc1nn(-c2ccccc2O)c2ccccc12`, for which the pIC50 in the series with Plasmodium falciparum [1] was less than 6.30. Regarding `CCNc1nc2ccccc2n1-c1ccccc1O`, in the series with Plasmodium falciparum [1], the negative-log IC50 (pIC50) was less than 6.30.

Turning to `Nc1nc2ccccc2n1-c1cccc(Cl)c1O`, the negative-log IC50 (pIC50) with Plasmodium falciparum [1] is less than 6.30. Take `Nc1nc2ccccc2n1-c1ccccc1F`: the negative-log IC50 (pIC50) in the series with Plasmodium falciparum [1] is less than 6.30. Besides, in series [2], the result was inactive. With `Nc1ccccc1-n1c(N)nc2ccccc21`, the negative-log IC50 (pIC50) in the series on Plasmodium falciparum [1] was less than 6.30. Also, in series [2], the result was inactive.

For `Nc1nc2ccccc2n1-c1cccc2ccoc12`, the pIC50 in the series on Plasmodium falciparum [1] was less than 6.30. The same measure, in the same setting: the figure for `COc1cccc(-n2c(N)nc3ccccc32)c1O` is 7.26.

For the molecule `Nc1ccccc1-n1c(O)nc2ccccc21`, the pIC50 with Plasmodium falciparum [1] was less than 6.30. On to `Nc1nc2ccccc2n1-c1c(O)cccc1Cl`, for which the negative-log IC50 (pIC50) with Plasmodium falciparum [1] is less than 6.30. Consider `Oc1ccccc1-n1cnc2ccccc21`, for which, in the series on Plasmodium falciparum [1], the pIC50 was less than 6.30.

In general, half-life refers to how long it takes for the measured level to halve. Take `COc1ccc(-n2c(N)nc3ccccc32)c(O)c1`: the pIC50 is 7.37 in the series on Plasmodium falciparum [1], 6.77 in the series on Plasmodium falciparum [3] and 6.67 in the series with Plasmodium falciparum [4]. Also, the selectivity ratio in series [5] was greater than 1000. Moreover, the solubility kinetic at 0.5 h was greater than 100 µg/mL in series [6] and 50 µg/mL (≈ 196 µM) in series [11]. The figures for the half-life at 1 µM in series [7] and in series [8] were 6 min and 2.07 h, respectively. In addition, the results for the microsomal CLint at 1 µM in series [9] and in series [10] were 271 µL/min/mg and 14 µL/min/mg, respectively. For the same molecule, the Activity entry in the series with HEK293 is reported as “Non-Toxic”. As to `COc1ccc(C[C@H](N)C(=O)N[C@H]2[C@@H](O)[C@H](n3cnc4c(N(C)C)ncnc43)O[C@@H]2CO)cc1` [PUROMYCIN], the pIC50 is 6.83 in the series with Plasmodium falciparum [12] and 6.94 in the series on Plasmodium falciparum [13]. The Ratio IC50 in [14] was 0.8. Consider `COc1ccc2nc3cc(Cl)ccc3c(Nc3cc(CN4CCCC4)c(O)c(CN4CCCC4)c3)c2n1` [PYRONARIDINE], for which the negative-log IC50 (pIC50) with Plasmodium falciparum [12] was 8.13; in the series with Plasmodium falciparum [13] it was 8.08. For the same molecule, the Ratio IC50 in series [14] is 1.1.

Take `Oc1ccccc1-n1c(NC2CCCCC2)nc2ccccc21`: in the series with Plasmodium falciparum [1], the pIC50 is 6.48. `Nc1nc2ccccc2n1-c1c(O)cccc1F`: the negative-log IC50 (pIC50) in the series with Plasmodium falciparum [1] was 6.49. Consider `CC(C)Nc1nc2ccccc2n1-c1ccccc1O`, for which, in the series on Plasmodium falciparum [1], the negative-log IC50 (pIC50) was less than 6.30. Turning to `C[C@H]1[C@@H](O)O[C@@H]2O[C@@]3(C)CC[C@H]4[C@H](C)CC[C@@H]1[C@@]24OO3` [ARTENIMOL], the pIC50 is 8.70 in the series on Plasmodium falciparum [1], 9.40 in the series with Plasmodium falciparum [12] and 9.22 in the series with Plasmodium falciparum [13]. For the same molecule, the Ratio IC50 in series [14] stood at 1.3. With `N#Cc1cc(NC(=O)[C@H]2c3ccccc3C(=O)N(CC(F)(F)F)[C@@H]2c2cccnc2)ccc1F` [SJ-733], the pIC50 in the series with Plasmodium falciparum [13] was 7.23; with Plasmodium falciparum [15], less than 5.10. Further, the Ratio IC50 in the series on Plasmodium falciparum [16] was greater than 135. With `Nc1ncccc1-c1ccccc1O`, the pIC50 in the series on Plasmodium falciparum [1] is less than 6.30. On to `Nc1ccc(-n2c(N)nc3ccccc32)cc1`, for which, in the series with Plasmodium falciparum [1], the negative-log IC50 (pIC50) was less than 6.30. The outcome in series [2] was inactive. For `Nc1nc2ccccc2n1-c1ccccc1CO`, the pIC50 with Plasmodium falciparum [1] is less than 6.30. Besides, in series [2], the outcome was inactive. As for `Oc1ccccc1-n1c(NCc2ccccc2)nc2ccccc21`, the negative-log IC50 (pIC50) in the series with Plasmodium falciparum [1] was less than 6.30.

Values taken from ChEMBL document CHEMBL4837227, “Discovery and development of 2-aminobenzimidazoles as potent antimalarials” (Eur J Med Chem, 2021).
